IC50 and Activity data for two molecules are collected here from ChEMBL document CHEMBL3232764, “Influence of the adamantyl moiety on the activity of biphenylacrylohydroxamic acid-based HDAC inhibitors” (Eur J Med Chem, 2014).

In one test the test system is HCT-116. The test can be described thus: Antiproliferative activity against human HCT116 cells assessed as growth inhibition after 72 hrs. The settings on record: HCT-116, 72 h. The format is functional, cell-based. The method in brief: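 Log-phase cells seeded in duplicate in 6-well plates; drug added 24 h after seeding. Cells harvested 72 h after drug exposure and counted with a cell counter. IC50 = drug concentration giving 50% reduction in cell number versus untreated control.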

For another test, the target named is Histone deacetylase 1 (Homo sapiens, UniProt Q13547). The test can be described thus: Inhibition of human HDAC1 using fluorogenic tetrapeptide RHKKAc as substrate.
Another test addresses Histone deacetylase 3 (Homo sapiens, UniProt O15379).
The target of another test is Histone deacetylase 4 (Homo sapiens, UniProt P56524). The test can be described thus: Inhibition of human HDAC4 using fluorogenic tetrapeptide RHKKAc as substrate.
A further test deals with Histone deacetylase 5 (Homo sapiens, UniProt Q9UQL6). As to the kind of experiment: Inhibition of human HDAC5 using fluorogenic tetrapeptide RHKKAc as substrate.
The target of test [1] is T1, Protein deacetylase HDAC6 (Homo sapiens, UniProt Q9UBN7).
T1 sequence (Q9UBN7 whole entry): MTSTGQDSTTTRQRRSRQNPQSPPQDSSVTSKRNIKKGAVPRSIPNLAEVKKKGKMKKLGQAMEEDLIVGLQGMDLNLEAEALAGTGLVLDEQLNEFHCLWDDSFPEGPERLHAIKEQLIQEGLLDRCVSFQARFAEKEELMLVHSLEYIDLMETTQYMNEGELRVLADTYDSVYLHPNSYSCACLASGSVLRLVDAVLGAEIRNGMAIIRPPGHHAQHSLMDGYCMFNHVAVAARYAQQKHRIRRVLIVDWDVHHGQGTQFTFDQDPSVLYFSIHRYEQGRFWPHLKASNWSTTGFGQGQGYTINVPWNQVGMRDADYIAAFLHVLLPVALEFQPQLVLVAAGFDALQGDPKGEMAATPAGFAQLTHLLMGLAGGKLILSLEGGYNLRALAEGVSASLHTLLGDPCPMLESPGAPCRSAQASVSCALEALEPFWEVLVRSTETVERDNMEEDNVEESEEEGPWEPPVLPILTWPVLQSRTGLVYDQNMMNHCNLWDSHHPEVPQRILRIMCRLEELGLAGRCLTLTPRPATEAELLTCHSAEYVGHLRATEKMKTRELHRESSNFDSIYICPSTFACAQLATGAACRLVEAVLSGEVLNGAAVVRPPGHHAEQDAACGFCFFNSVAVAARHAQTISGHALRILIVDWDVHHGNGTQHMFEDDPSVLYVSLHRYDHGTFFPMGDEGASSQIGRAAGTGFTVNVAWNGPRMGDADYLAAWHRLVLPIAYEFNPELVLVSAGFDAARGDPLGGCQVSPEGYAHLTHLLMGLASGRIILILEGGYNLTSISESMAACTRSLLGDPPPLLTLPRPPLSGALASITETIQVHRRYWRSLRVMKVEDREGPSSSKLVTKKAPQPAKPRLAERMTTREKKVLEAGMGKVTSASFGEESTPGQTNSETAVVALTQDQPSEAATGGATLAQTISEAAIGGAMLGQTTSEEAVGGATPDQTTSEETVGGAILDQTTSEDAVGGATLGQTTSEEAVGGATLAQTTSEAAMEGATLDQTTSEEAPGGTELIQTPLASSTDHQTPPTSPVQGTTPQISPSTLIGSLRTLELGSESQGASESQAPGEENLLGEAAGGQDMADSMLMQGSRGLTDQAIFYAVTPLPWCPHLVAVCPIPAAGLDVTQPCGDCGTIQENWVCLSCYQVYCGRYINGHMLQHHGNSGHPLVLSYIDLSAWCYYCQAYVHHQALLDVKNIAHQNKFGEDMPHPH
As to the kind of experiment: Inhibition of human HDAC6 using fluorogenic tetrapeptide RHKKAc as substrate.

Another test addresses T2, Histone deacetylase 8 (Homo sapiens, UniProt Q9BY41).
T2 sequence (Q9BY41 whole entry): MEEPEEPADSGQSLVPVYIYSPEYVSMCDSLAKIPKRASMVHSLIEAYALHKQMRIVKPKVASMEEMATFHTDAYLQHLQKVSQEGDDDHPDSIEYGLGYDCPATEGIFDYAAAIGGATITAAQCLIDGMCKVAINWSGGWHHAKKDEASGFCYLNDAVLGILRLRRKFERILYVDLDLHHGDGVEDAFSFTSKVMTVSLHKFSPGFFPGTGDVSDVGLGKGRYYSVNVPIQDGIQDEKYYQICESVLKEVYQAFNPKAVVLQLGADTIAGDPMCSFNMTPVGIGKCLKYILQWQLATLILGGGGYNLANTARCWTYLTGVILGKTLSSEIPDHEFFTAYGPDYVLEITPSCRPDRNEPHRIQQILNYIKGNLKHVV
As to the kind of experiment: Inhibition of human HDAC8 using fluorogenic tetrapeptide RHKKAc as substrate.

In another test the target is Histone deacetylase 9 (Homo sapiens, UniProt Q9UKV0). As to the kind of experiment: Inhibition of human HDAC9 using fluorogenic tetrapeptide RHKKAc as substrate.
Test [2] has as its target T3, Polyamine deacetylase HDAC10 (Homo sapiens, UniProt Q969S8).
T3 sequence (Q969S8 whole entry): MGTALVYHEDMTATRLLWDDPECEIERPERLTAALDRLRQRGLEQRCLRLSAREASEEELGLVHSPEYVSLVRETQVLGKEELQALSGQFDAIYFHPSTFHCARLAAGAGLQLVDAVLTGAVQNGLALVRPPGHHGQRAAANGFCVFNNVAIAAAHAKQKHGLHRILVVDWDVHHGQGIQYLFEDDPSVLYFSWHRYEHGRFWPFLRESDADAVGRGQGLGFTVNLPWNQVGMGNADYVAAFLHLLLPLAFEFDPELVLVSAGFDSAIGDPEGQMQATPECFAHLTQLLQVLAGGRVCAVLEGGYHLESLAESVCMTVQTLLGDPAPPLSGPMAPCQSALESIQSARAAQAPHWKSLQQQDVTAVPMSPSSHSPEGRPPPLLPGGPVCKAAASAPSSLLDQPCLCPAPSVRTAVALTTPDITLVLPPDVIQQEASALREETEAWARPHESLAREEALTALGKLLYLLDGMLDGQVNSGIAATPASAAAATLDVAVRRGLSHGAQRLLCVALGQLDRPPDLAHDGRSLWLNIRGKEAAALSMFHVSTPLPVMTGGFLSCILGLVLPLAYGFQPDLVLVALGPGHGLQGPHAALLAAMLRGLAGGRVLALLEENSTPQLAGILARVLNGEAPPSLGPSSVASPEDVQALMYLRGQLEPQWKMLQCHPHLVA
As to the kind of experiment: Inhibition of human HDAC10 using fluorogenic tetrapeptide RHKKAc as substrate.

The subject of the next test is IGROV-1. The test can be described thus: Induction of apoptosis in human IGROV1 cells at IC80 after 72 hrs by TUNEL and flow cytometry analysis (reference value: 4%). The format is functional. For orientation: In flow cytometry, cells or beads pass a laser one at a time.

Molecules are shown by their SMILES. A value given as a limit tells only on which side of the number the result lay.

The term IC50 denotes the concentration needed to halve the response being measured.

Histone deacetylase 3, sequence (O15379 whole entry): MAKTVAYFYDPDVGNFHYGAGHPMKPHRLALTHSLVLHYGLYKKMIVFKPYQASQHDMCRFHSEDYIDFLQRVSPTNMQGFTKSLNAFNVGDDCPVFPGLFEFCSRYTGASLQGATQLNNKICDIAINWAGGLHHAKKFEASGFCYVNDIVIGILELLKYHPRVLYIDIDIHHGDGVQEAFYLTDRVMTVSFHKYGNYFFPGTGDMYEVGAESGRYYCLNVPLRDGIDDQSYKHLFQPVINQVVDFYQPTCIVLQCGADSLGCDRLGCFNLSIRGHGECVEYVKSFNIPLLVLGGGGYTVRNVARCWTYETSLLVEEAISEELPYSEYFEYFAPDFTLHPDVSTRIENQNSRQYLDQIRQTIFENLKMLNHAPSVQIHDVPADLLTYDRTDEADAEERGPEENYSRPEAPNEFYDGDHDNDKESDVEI
Histone deacetylase 4, sequence (P56524 whole entry): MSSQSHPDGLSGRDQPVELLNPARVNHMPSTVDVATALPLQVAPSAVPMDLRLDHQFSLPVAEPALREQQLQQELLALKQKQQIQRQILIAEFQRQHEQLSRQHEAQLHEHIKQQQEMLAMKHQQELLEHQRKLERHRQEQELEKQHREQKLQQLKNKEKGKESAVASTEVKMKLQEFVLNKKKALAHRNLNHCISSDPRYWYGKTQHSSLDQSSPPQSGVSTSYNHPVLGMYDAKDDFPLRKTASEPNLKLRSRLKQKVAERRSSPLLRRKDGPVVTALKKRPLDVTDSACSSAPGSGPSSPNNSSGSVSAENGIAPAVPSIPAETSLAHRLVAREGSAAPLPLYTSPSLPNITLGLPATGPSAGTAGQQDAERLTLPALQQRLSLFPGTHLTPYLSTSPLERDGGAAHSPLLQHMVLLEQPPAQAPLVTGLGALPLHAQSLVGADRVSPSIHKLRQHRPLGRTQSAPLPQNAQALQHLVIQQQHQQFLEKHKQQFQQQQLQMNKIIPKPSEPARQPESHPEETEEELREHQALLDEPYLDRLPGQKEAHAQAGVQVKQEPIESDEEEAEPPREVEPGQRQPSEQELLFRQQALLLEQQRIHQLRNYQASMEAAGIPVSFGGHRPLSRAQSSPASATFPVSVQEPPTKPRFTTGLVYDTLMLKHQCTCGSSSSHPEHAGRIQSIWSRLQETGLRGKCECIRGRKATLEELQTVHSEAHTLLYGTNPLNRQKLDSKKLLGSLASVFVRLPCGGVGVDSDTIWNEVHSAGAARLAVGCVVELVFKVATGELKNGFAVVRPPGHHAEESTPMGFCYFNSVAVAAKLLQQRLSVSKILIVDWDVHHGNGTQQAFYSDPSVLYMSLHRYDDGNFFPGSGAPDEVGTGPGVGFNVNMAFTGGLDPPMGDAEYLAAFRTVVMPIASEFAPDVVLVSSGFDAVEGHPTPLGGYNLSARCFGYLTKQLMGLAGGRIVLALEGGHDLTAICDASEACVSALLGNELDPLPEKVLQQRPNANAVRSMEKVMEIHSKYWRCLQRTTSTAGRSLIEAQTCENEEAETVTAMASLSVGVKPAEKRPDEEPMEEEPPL
Histone deacetylase 1, sequence (Q13547 whole entry): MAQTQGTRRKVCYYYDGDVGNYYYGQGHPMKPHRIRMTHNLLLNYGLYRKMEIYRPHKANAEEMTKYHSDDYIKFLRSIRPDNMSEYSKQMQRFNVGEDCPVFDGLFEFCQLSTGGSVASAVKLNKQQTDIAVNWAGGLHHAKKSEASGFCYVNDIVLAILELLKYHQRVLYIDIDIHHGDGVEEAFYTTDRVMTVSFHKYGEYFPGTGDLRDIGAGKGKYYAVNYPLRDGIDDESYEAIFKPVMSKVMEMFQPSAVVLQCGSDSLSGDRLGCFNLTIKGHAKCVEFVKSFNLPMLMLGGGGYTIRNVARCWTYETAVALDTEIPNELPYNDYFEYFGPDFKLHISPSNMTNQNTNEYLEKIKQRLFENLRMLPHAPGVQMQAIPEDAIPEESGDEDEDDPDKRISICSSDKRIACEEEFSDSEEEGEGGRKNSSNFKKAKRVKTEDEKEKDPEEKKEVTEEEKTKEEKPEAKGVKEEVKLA
Histone deacetylase 9, sequence (Q9UKV0 whole entry): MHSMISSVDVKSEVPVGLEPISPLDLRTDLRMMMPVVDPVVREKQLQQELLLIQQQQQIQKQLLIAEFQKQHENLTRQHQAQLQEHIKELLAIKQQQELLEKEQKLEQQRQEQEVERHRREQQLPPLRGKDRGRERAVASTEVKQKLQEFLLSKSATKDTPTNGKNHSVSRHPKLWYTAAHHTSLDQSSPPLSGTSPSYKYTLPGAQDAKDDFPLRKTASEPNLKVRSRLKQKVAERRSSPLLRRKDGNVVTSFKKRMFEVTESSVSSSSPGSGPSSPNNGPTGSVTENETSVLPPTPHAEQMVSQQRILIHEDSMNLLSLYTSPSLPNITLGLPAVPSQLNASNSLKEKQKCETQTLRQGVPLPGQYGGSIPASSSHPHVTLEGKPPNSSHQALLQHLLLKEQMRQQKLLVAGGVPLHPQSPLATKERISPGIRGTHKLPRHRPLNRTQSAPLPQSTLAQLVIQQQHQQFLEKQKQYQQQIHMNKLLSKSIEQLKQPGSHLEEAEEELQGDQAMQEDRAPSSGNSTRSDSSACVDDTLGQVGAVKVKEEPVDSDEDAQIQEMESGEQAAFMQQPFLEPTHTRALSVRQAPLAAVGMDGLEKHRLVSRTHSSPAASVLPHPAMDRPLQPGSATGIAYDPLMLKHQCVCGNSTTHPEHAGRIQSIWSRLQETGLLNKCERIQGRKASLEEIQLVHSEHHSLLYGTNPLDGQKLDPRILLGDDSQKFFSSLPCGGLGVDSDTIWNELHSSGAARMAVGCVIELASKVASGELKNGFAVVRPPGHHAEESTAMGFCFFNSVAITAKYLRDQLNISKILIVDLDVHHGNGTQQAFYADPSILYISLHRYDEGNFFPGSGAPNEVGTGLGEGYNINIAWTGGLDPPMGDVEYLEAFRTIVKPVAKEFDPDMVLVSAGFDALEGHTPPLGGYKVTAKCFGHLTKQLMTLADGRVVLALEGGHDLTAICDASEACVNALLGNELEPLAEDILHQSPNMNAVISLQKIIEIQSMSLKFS
Histone deacetylase 5, sequence (Q9UQL6 whole entry): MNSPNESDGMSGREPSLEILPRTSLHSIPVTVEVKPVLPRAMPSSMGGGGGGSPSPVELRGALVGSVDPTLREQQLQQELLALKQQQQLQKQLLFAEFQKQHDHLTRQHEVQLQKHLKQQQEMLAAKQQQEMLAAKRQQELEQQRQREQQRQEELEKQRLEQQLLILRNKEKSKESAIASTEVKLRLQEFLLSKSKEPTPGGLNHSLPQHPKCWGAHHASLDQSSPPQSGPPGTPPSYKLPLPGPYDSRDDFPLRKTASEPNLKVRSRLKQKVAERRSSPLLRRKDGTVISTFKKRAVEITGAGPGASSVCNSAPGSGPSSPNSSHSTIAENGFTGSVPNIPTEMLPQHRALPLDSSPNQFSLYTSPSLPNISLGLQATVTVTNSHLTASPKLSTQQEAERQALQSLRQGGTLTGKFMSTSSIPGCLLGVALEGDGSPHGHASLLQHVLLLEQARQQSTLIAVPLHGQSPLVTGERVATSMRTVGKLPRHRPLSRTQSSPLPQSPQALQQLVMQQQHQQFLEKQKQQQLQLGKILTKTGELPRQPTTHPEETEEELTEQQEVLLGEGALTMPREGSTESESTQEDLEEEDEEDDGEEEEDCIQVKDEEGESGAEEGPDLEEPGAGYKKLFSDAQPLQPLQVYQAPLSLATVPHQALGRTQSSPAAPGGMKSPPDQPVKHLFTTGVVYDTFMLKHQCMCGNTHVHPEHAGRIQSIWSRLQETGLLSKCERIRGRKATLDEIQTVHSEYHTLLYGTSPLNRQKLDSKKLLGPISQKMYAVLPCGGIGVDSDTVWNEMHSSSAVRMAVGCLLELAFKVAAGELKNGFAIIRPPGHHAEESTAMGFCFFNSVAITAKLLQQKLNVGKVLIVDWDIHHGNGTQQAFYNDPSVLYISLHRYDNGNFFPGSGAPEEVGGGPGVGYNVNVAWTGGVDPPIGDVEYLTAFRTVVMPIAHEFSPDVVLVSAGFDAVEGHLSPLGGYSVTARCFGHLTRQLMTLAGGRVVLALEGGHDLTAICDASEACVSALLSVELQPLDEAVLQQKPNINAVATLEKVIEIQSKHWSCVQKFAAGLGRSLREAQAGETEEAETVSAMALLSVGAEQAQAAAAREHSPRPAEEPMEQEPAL

Take `COc1ccc(-c2ccc(/C=C/C=C/C(=O)NO)cc2)cc1`: the IC50 was 2.4 µM with HCT-116; greater than 100 µM against Histone deacetylase 1; greater than 100 µM against Histone deacetylase 3; greater than 100 µM against Histone deacetylase 4; greater than 100 µM against Histone deacetylase 5; 3.26 µM in test [1]. Besides, the IC50 was 1.56 µM against Histone deacetylase 8, greater than 100 µM against Histone deacetylase 9 and greater than 100 µM in test [2]. The molecule also displayed an Activity in the test on IGROV-1 of 91%.
Take `COc1ccc(-c2ccc(/C=C/C=C/C(=O)NO)cc2)cc1C12CC3CC(CC(C3)C1)C2`: the IC50 in the test on HCT-116 was 1.8 µM; against Histone deacetylase 1, 60.1 µM; at Histone deacetylase 3, greater than 100 µM; against Histone deacetylase 4, greater than 100 µM; against Histone deacetylase 5 it was greater than 100 µM; in test [1], 16.7 µM. Besides, the IC50 is 30.6 µM at Histone deacetylase 8, greater than 100 µM against Histone deacetylase 9 and greater than 100 µM in test [2]. Moreover, the Activity in the test with IGROV-1 turned out to be 52%.
